Source: PubChem BioAssay
Only some compounds are listed: those with a hit (about 2.5% of all), similar ones and a draw of the others.
TRPC6 inh – mouse TRPC6 channel inhibition | HEK293-TRPC6, membrane potential dye, ACh-evoked depolarization; stronger effect = lower value | Q61143 | B-score at 10 µM | actives 1.1% (n = 310,000) | AID 2553;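 active means B-score under library mean minus 3 SD, initial fluorescence not abnormally high, positive integrated signal ratio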;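 further: B-score derived from integrated fluorescence ratio over the kinetic read; more negative B-score means stronger inhibition of depolarization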
TRPC4 potent – TRPC4 (mouse) allosteric potentiation. actives 0.42% (n = 310,000). HEK293 TRPC4beta/mu-opioid, DAMGO EC20, Fluo-4 Ca2+ flux; stronger effect = higher value. B-score at 10 µM. Q9QUQ5;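 active means B-score of calcium response area above 5 SD of library B-scores, with initial fluorescence ratio within 5 SD of library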;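 further: B-score of integrated fluorescence ratio over time as area under calcium response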
Target sequence (Q9QUQ5 whole entry, looked up): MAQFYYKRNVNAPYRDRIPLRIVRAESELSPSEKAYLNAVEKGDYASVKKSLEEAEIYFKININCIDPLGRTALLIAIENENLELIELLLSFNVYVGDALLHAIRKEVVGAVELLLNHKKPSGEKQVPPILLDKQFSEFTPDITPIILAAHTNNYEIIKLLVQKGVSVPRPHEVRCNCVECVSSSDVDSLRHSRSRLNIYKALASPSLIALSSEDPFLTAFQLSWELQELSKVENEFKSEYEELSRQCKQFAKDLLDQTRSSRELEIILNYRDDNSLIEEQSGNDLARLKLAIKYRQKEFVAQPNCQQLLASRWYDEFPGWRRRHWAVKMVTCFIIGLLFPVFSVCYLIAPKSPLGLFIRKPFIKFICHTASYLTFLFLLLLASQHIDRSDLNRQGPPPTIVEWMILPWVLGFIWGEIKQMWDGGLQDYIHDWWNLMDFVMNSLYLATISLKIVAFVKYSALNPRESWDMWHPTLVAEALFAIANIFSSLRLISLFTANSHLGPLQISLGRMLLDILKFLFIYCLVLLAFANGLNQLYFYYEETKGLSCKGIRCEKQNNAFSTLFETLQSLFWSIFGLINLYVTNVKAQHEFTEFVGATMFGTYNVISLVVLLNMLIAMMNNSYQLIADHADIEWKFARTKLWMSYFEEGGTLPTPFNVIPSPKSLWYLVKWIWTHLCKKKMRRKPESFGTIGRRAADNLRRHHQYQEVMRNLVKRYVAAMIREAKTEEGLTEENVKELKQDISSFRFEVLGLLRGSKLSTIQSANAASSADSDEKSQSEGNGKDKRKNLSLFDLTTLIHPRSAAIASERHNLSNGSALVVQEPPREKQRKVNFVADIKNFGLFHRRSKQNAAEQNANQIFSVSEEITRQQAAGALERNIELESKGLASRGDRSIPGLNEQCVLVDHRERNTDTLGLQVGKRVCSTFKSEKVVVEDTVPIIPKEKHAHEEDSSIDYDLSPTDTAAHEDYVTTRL
TRPC4 inh – inhibitors of mouse TRPC4 channel | Q9QUQ5 | HEK293 TRPC4beta/mu-opioid, DAMGO-evoked Fluo4 calcium flux; stronger effect = lower value | B-score at 10 µM | actives 0.39% (n = 300,000) | AID 2247;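 active means B-score over 3 SD under the library average, no early fluorescence shift, positive overall ratio signal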
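material = TRPC4beta/mu-opioid receptor HEK293 cell line | probe or stimulus = sequential submaximal and maximal DAMGO stimulation | compound dosing = one concentration per compound | measured by = Fluo4 Ca2+ flux fluorescence | evaluation = integrated fluorescence ratio relative to baseline, converted to per-well B score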
DSG3 Ab inh – inhibitors of pemphigus antibody binding to human desmoglein-3. actives 0.48% (n = 310,000). DSG3-coupled beads, scFv-anti-DSG3-GFP binding, flow cytometry; stronger effect = lower value. P32926. binding (percent of control), % at 10 µM. AID 588358;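 active means binding more than 3 SD below its plate's average and above zero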;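 further: hits lower antibody fragment binding to DSG3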
TRPC6 activator – activates the mouse TRPC6 cation channel | Q61143 | HEK293-TRPC6 membrane potential dye fluorescence; stronger effect = higher value | B-score at 10 µM | actives 0.13% (n = 310,000) | AID 2550;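 active means B-score of the integrated fluorescence ratio above library mean plus 3 SD, and starting fluorescence ratio within library mean plus 5 SD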;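 further: higher score means more depolarization so channel activation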
TRPC4 agonist – TRPC4 (mouse) channel activation. Q9QUQ5. HEK293 TRPC4beta/mu-opioid, Fluo4 calcium fluorescence; stronger effect = higher value. B-score at 10 µM. actives 0.49% (n = 310,000);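 active means B-score above 5 SD of library B-scores, and initial fluorescence ratio not above library mean plus 5 SD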;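 further: positive B-score marks a calcium rise read as TRPC4 activation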
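system = HEK293 cells stably co-expressing mouse TRPC4beta and mu-opioid receptor | schedule = Fluo4 dye loading 45 min at room temperature, 110 s recording | measure = B-scored integrated calcium fluorescence ratio | signal = Fluo4 calcium-sensitive dye fluorescence, kinetic, 1 Hz baseline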
TRPC4 spec 2 – mouse TRPC4 off-target activity of TRPC6 inhibitors, second screen; shares compounds with TRPC6 inh; HEK293 TRPC4/MOR, membrane potential dye fluorescence; channel activated by saturating DAMGO dose; inhibition, % at 10 µM; actives 42% (n = 920); AID 2776;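 active means compounds whose fluorescence signal differed from control wells by over 3 SD, either direction, in both duplicate plates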
TRPC4 spec – selectivity of TRPC6 inhibitors: effect on mouse TRPC4; shares compounds with TRPC6 inh; HEK293 TRPC4/mu-opioid, membrane potential fluorescence; activity change, negative = inhibition, % at 10 µM; actives 61% (n = 920);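 active means rise or fall in signal beyond 3 SD of buffer-only wells in both replicate plates, either sign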;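 further: integrated kinetic ratio of fluorescence range over baseline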
HEK293 MPD ctr 2-1 – parental HEK293 nonspecific activity of TRPC6 inhibitors, second screen; actives 31% (n = 920); AID 2779; signal change vs control, % at 10 µM; shares compounds with TRPC6 inh; parental HEK293 membrane potential dye fluorescence; maximal acetylcholine challenge after compound addition;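 active means membrane potential signal moving either way by over 3 SD of the maximum-effect control, in both duplicate plates, meaning non-specific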
HEK293 MPD ctr-1 – checks TRPC6 inhibitor effects in parental HEK293 cells; shares compounds with TRPC6 inh; parental HEK293 membrane potential dye fluorescence; actives 60% (n = 920); membrane potential signal change, % at 10 µM;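 active means membrane potential signal shifting up or down by more than 3 SD of buffer-only wells, on both duplicate plates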
HEK293 MPD ctr-2 – checks TRPC6 modulator effects in parental HEK293 cells; membrane potential signal change, % at 10 µM; shares compounds with TRPC6 inh; membrane potential dye fluorescence; AID 488924; actives 51% (n = 2,400);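 active means membrane potential signal moves up or down beyond 5 SD from buffer-only wells, on both duplicate plates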
HEK293 MPD ctr 2-2 – second check of TRPC6 modulator effects in parental HEK293 cells; shares compounds with TRPC6 inh; membrane potential dye fluorescence; after compound, maximal acetylcholine stimulation; inhibition, % at 10 µM; actives 14% (n = 2,400); AID 488926;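 active means membrane potential signal drops by more than 5 SD from the mean control signal, in both duplicate plates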;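 further: plate controls were acetylcholine ECmax control wells for no effect and buffer only wells for full effect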
TRPC4 ctr mod – selectivity of TRPC6 modulators against mouse TRPC4; HEK293 TRPC4/mu-opioid, membrane potential fluorescence; percent change from control (negative = decrease, positive = increase), % at 10 µM; shares compounds with TRPC6 inh; AID 488927; actives 69% (n = 2,400);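 active means membrane potential signal moved up or down beyond 5 SD of buffer control wells, in both duplicate plates, actives on both sides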;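 further: plate controls were assay buffer wells for no effect and DAMGO maximal-effect wells for full effect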
TRPC4 ctr inh 2 – mouse TRPC4 off-target activity of TRPC6 modulators, second screen. shares compounds with TRPC6 inh. HEK293 TRPC4/mu-opioid, membrane potential dye fluorescence; stimulated with maximal-effect DAMGO. inhibition, % at 10 µM. actives 55% (n = 2,400). AID 488928;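 active means drop in membrane potential signal beyond 5 SD of the control wells in both duplicate plates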;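 further: TRPC4 counter screen for TRPC6 hits run under conditions tuned for TRPC6 not TRPC4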
TRPC6 inh conf – confirmation of mouse TRPC6 inhibitors | inhibition, % at 10 µM | AID 488960 | actives 43% (n = 3,300) | shares compounds with TRPC6 inh | HEK293-TRPC6, membrane potential dye, ACh-evoked depolarization;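 active means fluorescence ratio falls more than 5 SD below the full-stimulation control mean, in both duplicate runs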;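 further: integrated fluorescence ratio of peak minus minimum over baseline after agonist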
TRPC6 act conf – confirmation of mouse TRPC6 activators; shares compounds with TRPC6 inh; HEK293-TRPC6 membrane potential dye fluorescence, FDSS; activation, % at 10 µM; actives 11% (n = 2,800);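 active means ratio signal rise beyond 5 SD above unstimulated control wells' mean, seen in both duplicate runs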;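 further: plate controls were buffer EC0 wells for no effect and acetylcholine ECmax response for full effect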
* marks the source's active call; other numbers are inactive results; i = inactive; · = no result given; + = active, no number; ! = a repeat was not active.

SMILES	TRPC6 inh	TRPC4 potent	TRPC4 inh	DSG3 Ab inh	TRPC6 activator	TRPC4 agonist	HEK293 MPD ctr-2	HEK293 MPD ctr 2-2	TRPC4 ctr mod	TRPC4 ctr inh 2	TRPC6 inh conf	TRPC6 act conf	others
Cc1ccc(C2NC(c3ccc(C)cc3)C(C)C(=O)C2C)cc1 (configuration not stated)	i	i	i	109	i	i	·	·	·	·	·	·
CCC(=O)NC(=S)Nc1ccc(NC(=O)COc2ccc(Cl)c(C)c2)cc1	i	i	i	76	i	i	·	·	·	·	·	·
Cc1ccc2c(c1)sc(-c1ccc(N(C)C)cc1)[n+]2C	-5.5*	i	i	99	i	i	i	84%*	i	i	56%*	i
Cc1nc2ccc(C(=O)O)cc2c2c1CC(CN)O2 (configuration not stated)	i	i	i	106	i	i	·	·	·	·	·	·
CCOC(=O)c1ccc(NC(=O)N2CCN(c3cccc(OC)c3)CC2)cc1	i	i	i	90	i	i	·	·	·	·	·	·
Cc1ccc(Nc2c(-c3ccc(C)o3)nc3ncccn23)cc1	i	i	i	101	i	i	·	·	·	·	·	·
COc1cc(C(=O)NCC2CCCN2S(=O)(=O)c2cccs2)cc(OC)c1OC (configuration not stated)	i	i	i	112	i	i	·	·	·	·	·	·
C=CCOc1ccc2c(OC)c3ccoc3nc2c1OC	-11*	i	i	·	16*	i	i	i	18%*	i	52%*	86%*
COc1cccc(CN2CCC(n3nccc3NC(=O)CCOc3ccccc3)CC2)c1	i	i	i	103	i	i	·	·	·	·	·	·
CN(CC(=O)Nc1cccc(F)c1)CC(=O)Nc1ccccc1Oc1ccccc1	i	i	i	101	i	i	·	·	·	·	·	·
CC(C)N(C(=O)CN1C(=O)NC(c2ccccc2)(c2ccccc2)C1=O)C(C)C	i	i	i	·	i	i	·	·	·	·	·	·
COc1cccc(NC(=O)c2cc(-c3ccc(OC)cc3OC)nc3ccccc23)c1	-5.1*	i	i	105	i	i	+	73%*	-94%*	66%*	54%*	i
O=C(c1cccc(C(F)(F)F)c1)N1CCN(C2CCCCC2)CC1	-5.6*	i	i	94	i	i	i	i	11%*	i	40%*	·
CN1\C(=C/C=C/C=C/C=[N+](C)C)C(C)(C)c2ccccc21	-5.2*	i	i	66*	i	i	533%*	i	-20%*	32%*	48%*	i
Cc1c(-c2ccn[nH]2)cc(NC(=O)c2ccc(Cl)cc2)c(=O)n1N	i	i	i	100	i	i	·	·	·	·	·	·
CCN(CC)S(=O)(=O)c1ccc(N2CCCCC2)c(NC(=O)c2ccncc2)c1	-6.6*	i	i	98	i	i	·	·	·	·	i	·	TRPC4 spec 2=i;TRPC4 spec=10%*;HEK293 MPD ctr 2-1=i;HEK293 MPD ctr-1=6.7%*
CCOc1ccc(-c2nnc(-c3ccncc3)o2)cc1OCC	-5.5*	i	i	94	i	i	-173%*	i	-36%*	32%*	i	i
O=C(c1ccc(Cl)c(S(=O)(=O)Nc2ccc(F)cc2)c1)N1CCN(c2ccccn2)CC1	-10*	i	i	92	i	i	·	·	·	·	i	i	TRPC4 spec 2=i;TRPC4 spec=9.5%*;HEK293 MPD ctr 2-1=i;HEK293 MPD ctr-1=4.3%*
Cc1cc(N2CCCC2)ccc1/C=C1\NC(=S)N(C)C1=O	i	i	i	157	52*	70*	i	i	33%*	i	i	32%*
O=C(O)Cn1c(O)c(C=Nc2ccccc2)sc1=S	-12*!	i	i	·	i	i	·	·	·	·	i	i	TRPC4 spec 2=i;TRPC4 spec=i;HEK293 MPD ctr 2-1=i;HEK293 MPD ctr-1=i
CCOC(=O)CN1C(=O)C(=O)N(Cc2c(Cl)cccc2Cl)C1=O	-5.6*	i	i	102	i	i	i	i	i	i	i	i
CC(O)CN=c1cc(-c2ccccc2)oc2ccc(Cl)cc12 (configuration not stated)	-7.3*	i	i	105	i	i	-134%*	i	-28%*	37%*	58%*	i
Cc1cc(C)c2nc3nc(C)c(C)cc3c(N)c2c1	-5.8*	i	i	99	i	i	i	i	-25%*	34%*	59%*	i
CC1CCN(S(=O)(=O)c2ccc3c(c2)c(=O)c(C(=O)NCc2ccco2)cn3C)CC1	i	i	i	107	i	i	·	·	·	·	·	·
COc1ccc2nc(C)cc(N3CCOCC3)c2c1	-12*	i	i	97	i	i	-428%*	100%*	-60%*	67%*	76%*	i
Cc1cc(NC(=O)CCC(=O)N(Cc2ccco2)C2(C(=O)NC3CCCC3)CCC(C)CC2)no1 (configuration not stated)	i	i	i	98	i	i	·	·	·	·	·	·
